Experimental data: ChEMBL document CHEMBL1124765, “Synthesis and biological properties of novel phosphotriesters: a new approach to the introduction of biologically active nucleotides into cells” (J Med Chem, 1990)
≈ marks a conversion by molar mass, not a printed value.

What was measured:
[1] = pKa value was determined; format: physicochemical
Mus musculus [2] = assay: Topical treatment of intracutaneous HSV-1(KOS) herpes simplex virus type 1 infection of Nu/nu mice for mean day of appearance of skin lesions and/or paralysis of the hind legs at 0.3% concentration (v/v in DMSO); format: functional
How it was run: (§1)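 Inocula were TK⁻ HSV-1 at 10⁶ CCID50/0.05 mL or HSV-1 KOS at 10^4.7 PFU/0.05 mL. Test formulations in DMSO were applied topically four times daily for 5 days, starting at infection. Skin lesions, hind-leg paralysis and death were recorded daily for 28 (KOS) or 49 (TK⁻) days, with five mice per group.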

Mus musculus [3] = assay: Topical treatment of intracutaneous HSV-1(KOS) herpes simplex virus type 1 infection of Nu/nu mice for mean day of appearance of skin lesions and/or paralysis of the hind legs at 1% concentration (v/v in DMSO); format: functional; how it was run: as §1
Mus musculus [4] = assay: Topical treatment of intracutaneous HSV-1(KOS) herpes simplex virus type 1 infection of Nu/nu mice for mean day of appearance of skin lesions and/or paralysis of the hind legs at 3% concentration (v/v in DMSO); format: functional; how it was run: as §1
Mus musculus [5] = assay: Topical treatment of intracutaneous TK- herpes simplex virus type 1 of strain VMW 1837 infection of Nu/nu mice for mean day of appearance of skin lesions and/or paralysis of the hind legs at 0.3% concentration (v/v in DMSO); format: functional; how it was run: as §1
Mus musculus [6] = assay: Topical treatment of intracutaneous TK- herpes simplex virus type 1 of strain VMW 1837 infection of Nu/nu mice for mean day of appearance of skin lesions and/or paralysis of the hind legs at 1% concentration (v/v in DMSO); format: functional; how it was run: as §1
Mus musculus [7] = assay: Topical treatment of intracutaneous TK- herpes simplex virus type 1 of strain VMW 1837 infection of Nu/nu mice for mean day of appearance of skin lesions and/or paralysis of the hind legs at 3% concentration (v/v in DMSO); format: functional; how it was run: as §1
Oryctolagus cuniculus = species: Oryctolagus cuniculus; assay: Evaluated for the minimum cytotoxic concentration (MCC) upon preincubation of rabbit kidney cells in medium containing 10% fetal calf serum at 37 degree Celsius for 24 hr; format: functional; conditions: Oryctolagus cuniculus, kidney; read-out: MCC
How it was run: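 Primary rabbit kidney cell cultures were exposed to compounds, some preincubated 24 h at 37 °C in medium with 10% fetal calf serum. The minimum cytotoxic concentration was the level causing a microscopically detectable change in normal cell morphology.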

Human alphaherpesvirus 1 [8] = assay: Evaluated for the minimum inhibitory concentration (MIC) in primary rabbit kidney (PRK) by 50% against TK- herpes simplex virus type 1 (TK- HSV-1) with strain VMW 1837; format: functional
How it was run: (§2)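 Confluent primary rabbit kidney cell monolayers were infected with 100 CCID50 of virus. After 1 h adsorption, residual virus was removed and cells were incubated with serial compound concentrations. Cytopathogenicity was scored once it reached completion in untreated infected controls. The endpoint was the concentration reducing virus-induced cytopathogenicity by 50%.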

Vaccinia virus = assay: Evaluated for the minimum inhibitory concentration (MIC) in primary rabbit kidney (PRK) by 50% against vaccinia virus; format: functional; conditions: Orthopoxvirus vaccinia; how it was run: as §2
Human alphaherpesvirus 1 [9] = assay: Evaluated for the minimum inhibitory concentration (MIC) in primary rabbit kidney (PRK) by 50% against TK- herpes simplex virus type 1 (TK- HSV-1) with strain B2006; format: functional; how it was run: as §2
Human alphaherpesvirus 1 [10] = assay: Evaluated for the minimum inhibitory concentration (MIC) in primary rabbit kidney (PRK) by 50% against herpes simplex virus type-1 (HSV-1) with strains KOS; format: functional
How it was run: (§3)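 Confluent primary rabbit kidney cell cultures infected with 100 CCID50 virus; after 1 h adsorption residual virus removed and cells incubated with varying compound concentrations. Cytopathogenicity scored when complete in infected untreated controls; MIC = concentration reducing virus-induced cytopathogenicity by 50%. Compounds tested as such or after preincubation in medium with 10% fetal calf serum, 24 h, 37 °C.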

Human alphaherpesvirus 1 [11] = assay: Evaluated for the minimum inhibitory concentration (MIC) in primary rabbit kidney (PRK) by 50% against herpes simplex virus type-1 (HSV-1) with strains McIntyre; format: functional; how it was run: as §3
Human alphaherpesvirus 2 [12] = assay: Evaluated for the minimum inhibitory concentration (MIC) in primary rabbit kidney (PRK) by 50% against herpes simplex virus type-2 (HSV-2) with strains 196; format: functional; how it was run: as §3
Human alphaherpesvirus 2 [13] = assay: Evaluated for the minimum inhibitory concentration (MIC) in primary rabbit kidney (PRK) by 50% against herpes simplex virus type-2 (HSV-2) with strains G; format: functional; how it was run: as §2
Human alphaherpesvirus 2 [14] = assay: Evaluated for the minimum inhibitory concentration (MIC) in primary rabbit kidney (PRK) by 50% against herpes simplex virus type-2 (HSV-2) with strains Lyons; format: functional; how it was run: as §3
[15] = tested on: Vesicular stomatitis virus; assay: Evaluated for the minimum inhibitory concentration (MIC) in primary rabbit kidney (PRK) by 50% against vesicular stomatitis virus; format: functional; how it was run: as §2
Human alphaherpesvirus 1 [16] = assay: Evaluated for the minimum inhibitory concentration (MIC) in primary rabbit kidney (PRK) by 50% against herpes simplex virus type-1 (HSV-1) with strains F; format: functional; how it was run: as §3

CSc1ccc(OP(=O)(OC[C@H]2O[C@@H](n3cc(C)c(=O)[nH]c3=O)C[C@@H]2OC(C)=O)OC[C@H]2O[C@@H](n3cc(C)c(=O)[nH]c3=O)C[C@@H]2OC(C)=O)cc1
pKa [1]: 9.53

CC(=O)O[C@H]1C[C@H](n2cc(C)c(=O)[nH]c2=O)O[C@@H]1COP(=O)(OC[C@H]1O[C@@H](n2cc(C)c(=O)[nH]c2=O)C[C@@H]1OC(C)=O)Oc1ccc([N+](=O)[O-])cc1
pKa [1]: 7.16

O=c1[nH]c(=O)n([C@H]2C[C@H](O)[C@@H](CO)O2)cc1/C=C/Br [BRIVUDINE]
Mean day appearance of lesions (Mus musculus [2]): 6.2 | Mean day appearance of lesions (Mus musculus [3]): 9.4 | Mean day appearance of lesions (Mus musculus [4]): 9.4 | Mean day appearance of lesions (Mus musculus [5]): 8.8 | Mean day appearance of lesions (Mus musculus [6]): 9.7 | Mean day appearance of lesions (Mus musculus [7]): 10.8 | MCC (Oryctolagus cuniculus): > 400 µg/mL | MIC (Human alphaherpesvirus 1 [8]): 300 µg/mL (≈ 901 µM) | MIC (Vaccinia virus): 7 µg/mL (≈ 21 µM) | MIC (Human alphaherpesvirus 1 [9]): 200 µg/mL (≈ 600 µM) | MIC (Human alphaherpesvirus 1 [10]): 0.02 µg/mL (≈ 0.06 µM) | MIC (Human alphaherpesvirus 1 [11]): 0.02 µg/mL (≈ 0.06 µM) | MIC (Human alphaherpesvirus 2 [12]): 150 µg/mL (≈ 450 µM) | MIC (Human alphaherpesvirus 2 [13]): 4 µg/mL (≈ 12 µM) | MIC (Human alphaherpesvirus 2 [14]): 40 µg/mL (≈ 120 µM) | MIC [15]: > 400 µg/mL | MIC (Human alphaherpesvirus 1 [16]): 0.02 µg/mL (≈ 0.06 µM)

CC(=O)O[C@H]1C[C@H](n2cc(C)c(=O)[nH]c2=O)O[C@@H]1COP(=O)(OC[C@H]1O[C@@H](n2cc(C)c(=O)[nH]c2=O)C[C@@H]1OC(C)=O)Oc1ccccc1Cl
pKa [1]: 8.48

CC(=O)O[C@H]1C[C@H](n2cc(C)c(=O)[nH]c2=O)O[C@@H]1COP(=O)(OC[C@H]1O[C@@H](n2cc(C)c(=O)[nH]c2=O)C[C@@H]1OC(C)=O)Oc1ccc(Cl)cc1
pKa [1]: 9.38
